Measurements as given in ChEMBL document CHEMBL2390935, “Synthesis and pharmacological properties of a new hydrophilic and orally bioavailable 5-HT4 antagonist” (Eur J Med Chem, 2013).

What was measured:
Rattus norvegicus [1] = experiment: AUC in Sprague-Dawley rat at 10 mg/kg, po by LC-MS/MS analysis; assay type: ADME, organism-based, Plasma; set-up: dose 10 mg/kg, route oral; details: in vivo
Outline: (§1)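 Male Sprague-Dawley rats (n = 3 per compound, n = 2 for the medoxomil prodrug) given 10 mg/kg p.o., in 10% ethanol in water or in 2% β-cyclodextrin (1.0 mg/ml). Tail-vein and terminal blood taken to 24 h. Plasma acidified and acetonitrile-precipitated. Free acid quantified by UPLC-ESI MRM MS. Non-compartmental analysis for each animal, then averaged; AUC by linear trapezoidal rule extrapolated to infinity; Cmax and Tmax read directly; T1/2 from terminal slope.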

[2] = Metabolic stability in human liver microsomes assessed as compound remaining at 2 uM after 60 mins by LC-MS analysis; assay type: ADME, Microsome; details: read-out: Stability
Outline: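 Pooled human liver microsomes (30 donors) at 0.5 mg protein/ml, 2 µM substrate, 1% DMSO, 1 mM NADPH plus 1 mM UDPGA, 37 °C. Cofactor-free parallel incubations run. Samples taken at 0, 10, 30 and 60 min and quenched with ice-cold acetonitrile. Disappearance judged by LC-MS peak area against the 0 min sample without cofactors.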

[3] = target: Voltage-gated inwardly rectifying potassium channel KCNH2 (Homo sapiens, UniProt Q12809); experiment: Inhibition of human ERG expressed in HEK293 cells by whole-cell patch-clamp technique; assay type: cell-based
Voltage-gated inwardly rectifying potassium channel KCNH2, sequence (Q12809 whole entry, the tested form may be a part): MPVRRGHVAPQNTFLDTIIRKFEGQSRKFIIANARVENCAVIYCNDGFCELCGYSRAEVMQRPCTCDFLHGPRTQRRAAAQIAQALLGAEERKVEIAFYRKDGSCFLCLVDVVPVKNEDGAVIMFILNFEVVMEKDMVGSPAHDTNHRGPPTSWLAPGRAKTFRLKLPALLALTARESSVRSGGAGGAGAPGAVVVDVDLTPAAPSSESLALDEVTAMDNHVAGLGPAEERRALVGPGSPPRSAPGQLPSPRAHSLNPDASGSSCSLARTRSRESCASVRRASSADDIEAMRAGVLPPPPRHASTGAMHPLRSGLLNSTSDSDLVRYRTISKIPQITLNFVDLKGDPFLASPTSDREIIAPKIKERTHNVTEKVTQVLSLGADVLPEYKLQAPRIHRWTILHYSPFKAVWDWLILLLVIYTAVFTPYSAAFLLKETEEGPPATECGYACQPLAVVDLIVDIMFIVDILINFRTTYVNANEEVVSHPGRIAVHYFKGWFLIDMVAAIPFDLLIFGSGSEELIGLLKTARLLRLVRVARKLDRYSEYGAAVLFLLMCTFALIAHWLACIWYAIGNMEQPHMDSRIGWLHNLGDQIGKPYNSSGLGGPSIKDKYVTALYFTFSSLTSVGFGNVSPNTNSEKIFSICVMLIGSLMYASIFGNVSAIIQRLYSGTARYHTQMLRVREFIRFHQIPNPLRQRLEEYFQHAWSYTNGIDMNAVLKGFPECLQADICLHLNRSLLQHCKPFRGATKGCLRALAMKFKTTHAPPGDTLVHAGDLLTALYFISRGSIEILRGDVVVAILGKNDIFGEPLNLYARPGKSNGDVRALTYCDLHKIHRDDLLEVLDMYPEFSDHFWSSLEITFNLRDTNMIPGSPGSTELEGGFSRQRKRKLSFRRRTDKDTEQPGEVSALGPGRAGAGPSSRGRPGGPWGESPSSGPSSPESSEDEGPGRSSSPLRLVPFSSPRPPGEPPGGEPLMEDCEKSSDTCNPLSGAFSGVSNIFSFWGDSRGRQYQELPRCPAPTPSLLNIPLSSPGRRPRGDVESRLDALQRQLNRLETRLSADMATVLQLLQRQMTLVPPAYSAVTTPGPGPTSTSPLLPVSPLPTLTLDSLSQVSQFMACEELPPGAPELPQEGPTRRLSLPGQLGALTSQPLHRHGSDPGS
Outline: (§2)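 Whole-cell patch clamp on isolated hERG-expressing cells superfused with HB-PSS, one cell per coverslip, holding potential -80 mV. Peak tail current averaged over 5–10 pulses. Baseline taken before exposure; ascending concentrations applied to steady state without washout, at least 3 cells per concentration. Residual current corrected for time-matched vehicle rundown. IC50 from a Hill-type fit. Terfenadine 50 nM served as positive control.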

[4] = Tmax in Sprague-Dawley rat at 10 mg/kg, po by LC-MS/MS analysis; assay type: ADME, organism-based; set-up: dose 10 mg/kg, route oral; details: in vivo; outline: as §1
[5] = target: T1, 5-hydroxytryptamine receptor 4 (Homo sapiens, UniProt Q13639); experiment: Antagonist activity at human 5-HT4B receptor expressed in HEK293 cells assessed as inhibition of 5-HT-stimulated adenylyl cyclase activity after 20 mins; assay type: functional, cell-based
T1 sequence (Q13639 whole entry): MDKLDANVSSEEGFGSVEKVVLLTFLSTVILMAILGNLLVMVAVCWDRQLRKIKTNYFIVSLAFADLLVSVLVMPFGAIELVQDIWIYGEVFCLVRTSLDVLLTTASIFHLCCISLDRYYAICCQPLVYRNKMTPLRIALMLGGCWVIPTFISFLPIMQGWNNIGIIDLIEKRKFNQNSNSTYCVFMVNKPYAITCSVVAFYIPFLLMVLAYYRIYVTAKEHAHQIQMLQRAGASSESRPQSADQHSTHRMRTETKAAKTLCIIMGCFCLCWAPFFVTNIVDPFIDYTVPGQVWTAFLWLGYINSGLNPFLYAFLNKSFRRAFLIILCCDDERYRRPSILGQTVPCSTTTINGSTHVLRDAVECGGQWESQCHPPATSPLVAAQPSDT
Outline: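 Membranes from HEK293 cells stably expressing human 5-HT4(b). Adenylyl cyclase activity stimulated by 1 µM 5-HT. Inhibition measured across a concentration range of test compound.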

[6] = 1-octanol-PBS partition coefficient, log D of the compound at pH 7.4 by shake-flask method; assay type: physicochemical
[7] = Elimination half life in Sprague-Dawley rat at 10 mg/kg, po by LC-MS/MS analysis; assay type: ADME, organism-based; set-up: dose 10 mg/kg, route oral; details: in vivo, read-out: beta t1/2; outline: as §1
[8] = Oral bioavailability in Sprague-Dawley rat at 10 mg/kg by LC-MS/MS analysis; assay type: ADME, organism-based; details: in vivo
Outline: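 Male Sprague-Dawley rats dosed 10 mg/kg p.o. and 1 mg/kg i.v. Plasma free acid measured by LC-MS/MS at timed samples up to 24 h. Non-compartmental AUC (trapezoidal, extrapolated to infinity). F = (AUC p.o./dose p.o.)/(AUC i.v./dose i.v.), expressed in %.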

hERG (KCNH2) = hERG (KCNH2) (Homo sapiens, UniProt Q12809); experiment: Inhibition of human ERG expressed in HEK293 cells at 100 uM by whole-cell patch-clamp technique relative to control; assay type: cell-based; details: HEK293 cells expressing human ERG; outline: as §2
hERG (KCNH2), sequence (Q12809 whole entry): as the sequence (Q12809 whole entry, the tested form may be a part) above

[9] = target: T1, 5-hydroxytryptamine receptor 4; experiment: Displacement of [3H]GR113808 from human 5-HT4B receptor expressed in HEK293 cells after 1 hr by liquid scintillation counting analysis; assay type: cell-based
Outline: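 Competitive binding with 0.3 nM [3H]GR113808 on membranes from HEK293 cells stably expressing human 5-HT4(b).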

[10] = Cmax in Sprague-Dawley rat at 10 mg/kg, po by LC-MS/MS analysis; assay type: ADME, organism-based; set-up: dose 10 mg/kg, route oral; details: in vivo; outline: as §1
Rattus norvegicus [11] = experiment: Cmax in Sprague-Dawley rat assessed as 2-[4-[[4-(3,4-dihydro-2H-[1,3]oxazino[3,2-a]indole-10-carbonyloxymethyl)-1-piperidinyl]methyl]phenyl]-2-methylpropanoic acid level at 10 mg/kg, po by LC-MS/MS analysis; assay type: ADME, organism-based; set-up: dose 10 mg/kg, route oral; details: in vivo
Outline: (§3)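 Male Sprague-Dawley rats, 10 mg/kg p.o. in 10% ethanol/water or 2% β-cyclodextrin (1.0 mg/ml), n = 2–3. Tail-vein and terminal cardiac blood taken under isoflurane at 5 min–24 h. Plasma acidified and acetonitrile-precipitated, then the free acid measured by LC-MS MRM (LOQ 0.5 ng/ml). Non-compartmental analysis per animal, averaged. T1/2 from the terminal log-linear regression; Cmax and Tmax read directly.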

Rattus norvegicus [12] = experiment: Elimination half life in Sprague-Dawley rat assessed as 2-[4-[[4-(3,4-dihydro-2H-[1,3]oxazino[3,2-a]indole-10-carbonyloxymethyl)-1-piperidinyl]methyl]phenyl]-2-methylpropanoic acid level at 10 mg/kg, po by LC-MS/MS analysis; assay type: ADME, organism-based; set-up: dose 10 mg/kg, route oral; details: in vivo; outline: as §3
Rattus norvegicus [13] = experiment: Tmax in Sprague-Dawley rat assessed as 2-[4-[[4-(3,4-dihydro-2H-[1,3]oxazino[3,2-a]indole-10-carbonyloxymethyl)-1-piperidinyl]methyl]phenyl]-2-methylpropanoic acid level at 10 mg/kg, po by LC-MS/MS analysis; assay type: ADME, organism-based; set-up: dose 10 mg/kg, route oral; details: in vivo; outline: as §3
Rattus norvegicus [14] = experiment: AUC in Sprague-Dawley rat assessed as 2-[4-[[4-(3,4-dihydro-2H-[1,3]oxazino[3,2-a]indole-10-carbonyloxymethyl)-1-piperidinyl]methyl]phenyl]-2-methylpropanoic acid level at 10 mg/kg, po by LC-MS/MS analysis; assay type: ADME, organism-based, Plasma; set-up: dose 10 mg/kg, route oral; details: in vivo; outline: as §3
Rattus norvegicus [15] = experiment: Oral bioavailability in Sprague-Dawley rat assessed as 2-[4-[[4-(3,4-dihydro-2H-[1,3]oxazino[3,2-a]indole-10-carbonyloxymethyl)-1-piperidinyl]methyl]phenyl]-2-methylpropanoic acid level at 10 mg/kg by LC-MS/MS analysis; assay type: ADME, organism-based; details: in vivo
Outline: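 Rats given 10 mg/kg orally and, for the free acid, 1 mg/kg i.v. Free-acid plasma levels measured by LC-MS at timed points. AUC by linear trapezoidal rule, extrapolated to infinity. F = (AUC p.o./dose p.o.)/(AUC i.v./dose i.v.), reported as %.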

CC(C)(C(=O)O)c1ccc(CN2CCC(COC(=O)c3c4n(c5ccccc35)CCCO4)CC2)cc1
AUC (Rattus norvegicus [1]): 285 ng·h/mL
remaining at 1 h, 2 µM [2]: < 0.1%
IC50 [3]: 69000 nM
Tmax [4]: 0.2 h
pKb [5]: 8.6
logD [6]: -1.2
half-life [7]: 6.07 h
bioavailability [8]: 3%
inhibition at 100 µM (hERG (KCNH2)): 55.8%
Ki [9]: 0.126 nM
Cmax [10]: 130 ng/mL

Cc1oc(=O)oc1COC(=O)C(C)(C)c1ccc(CN2CCC(COC(=O)c3c4n(c5ccccc35)CCCO4)CC2)cc1
Cmax (Rattus norvegicus [11]): 817 ng/mL
beta t1/2 (Rattus norvegicus [12]): 1.2 h
Tmax (Rattus norvegicus [13]): 0.5 h
AUC (Rattus norvegicus [14]): 1206 ng·h/mL
logD [6]: 2.2
F (Rattus norvegicus [15]): 16%

CC(C)(C)c1ccc(CN2CCC(COC(=O)c3c4n(c5ccccc35)CCCO4)CC2)cc1
AUC (Rattus norvegicus [1]): 533 ng·h/mL
Cmax (Rattus norvegicus [11]): 13 ng/mL
Tmax [4]: 5.67 h
beta t1/2 (Rattus norvegicus [12]): 19.83 h
Tmax (Rattus norvegicus [13]): 1.33 h
AUC (Rattus norvegicus [14]): 127 ng·h/mL
logD [6]: 2.4
half-life [7]: 26.8 h
bioavailability [8]: 6%
F (Rattus norvegicus [15]): 1%
Cmax [10]: 33 ng/mL

Cn1cc(C(=O)OCC2CCN(CCNS(C)(=O)=O)CC2)c2ccccc21
pKb [5]: 8.7
Ki [9]: 0.0398 nM

CCCCN1CCC(CNC(=O)c2c3n(c4ccccc24)CCCO3)CC1 [PIBOSEROD]
pKb [5]: 9.1
Ki [9]: 0.1 nM
